A selection: hits, their analogues and other compounds. The true share with any hit is near 2.1%.
SUMO Mot1 rescue – yeast Mot1-301 growth rescue at high temperature, primary screen, SUMOylation pathway inhibitor project, S. cerevisiae, ATP luminescence, 38.5C | 320,000 compounds, 1% hits | growth rescue, % at 18.8 µM | AID 2716, 2010 | S. cerevisiae Mot1-301 growth rescue; percent above DMSO median, 100 means doubled;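 active = every valid replicate shows activation above 250% relative to neutral control wells; inactive = the rest, any valid replicate at or below 250%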;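 note: OY570 slx delta 5 strain wells were the positive control but not used for scaling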
UCH37 DUB inh – inhibitors of human UCH37 deubiquitinase, primary screen, biochemical, Ub-AMC cleavage, fluorescence. Ubiquitin carboxyl-terminal hydrolase isozyme L5 (Homo sapiens), Q9Y5K5. purified proteasome/UCH37. inhibition, % (concentration not given with the values). 330,000 compounds, 0.33% hits. AID 588478, 2011;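 active = mean inhibition over replicate wells above about 20%, limit read from the data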;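 note: 0% = compound-free wells with enzyme and 100% = wells lacking proteasome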
Target sequence (Q9Y5K5 whole entry, looked up): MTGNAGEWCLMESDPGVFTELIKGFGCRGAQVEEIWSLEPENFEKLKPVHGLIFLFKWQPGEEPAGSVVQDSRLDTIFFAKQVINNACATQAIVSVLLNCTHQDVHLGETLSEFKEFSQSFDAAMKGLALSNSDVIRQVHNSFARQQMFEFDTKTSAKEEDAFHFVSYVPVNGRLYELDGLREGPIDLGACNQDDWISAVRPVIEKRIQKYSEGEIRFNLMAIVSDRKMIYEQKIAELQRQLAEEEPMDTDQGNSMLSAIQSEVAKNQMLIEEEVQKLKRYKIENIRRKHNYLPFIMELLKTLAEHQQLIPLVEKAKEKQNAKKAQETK
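Reagent: Ub-AMC substrate; assay system: Proteasome-associated human UCH37 deubiquitinase; controls: no-proteasome and no-compound wells; read-out: % inhibition of Ub-AMC cleavage fluorescence; timing: 30 min preincubation with enzyme, 25 min cleavage at room temperature; signal: AMC fluorescence from Ub-AMC cleavage, excitation 355 nm, emission 460 nm; buffer or medium: Tris-HCl pH 7.4 plus ovalbumin, ATP-MgCl2, DTT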
RTF Ca sens act – cardiac RTF calcium sensitivity activators, primary screen, biochemical, IANBD-TnC fluorescence, EC20 calcium; IANBD-labeled TnC RTF fluorescence at EC20 calcium; 0% EC20 calcium, 100% full calcium; activation, % at 7.2 µM; 340,000 compounds, 0.24% hits; AID 493008, 2010;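 active = activation above the mean over all tested compounds plus 3 SD, cut at about 30% in these data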;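 note: rise in fluorescence read as greater calcium sensitivity of cardiac thin filaments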
RTF Ca sens inh – cardiac RTF calcium sensitivity inhibitors, primary screen, biochemical, IANBD-TnC fluorescence, EC70 calcium; inhibition, % at 7.15 µM; IANBD-labeled cardiac RTF, Ca2+ fluorescence; 340,000 compounds, 0.12% hits; AID 493244, 2011; Troponin I, cardiac muscle (Homo sapiens) + Troponin T, cardiac muscle (Homo sapiens) + …;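 active = inhibition above the mean inhibition of all tested compounds plus 3 SD, cut at about 17% in these data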;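 note: assay run at fixed EC70 calcium of 1.6 mM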
Efflux pump mplx – inhibitors of Candida efflux pumps in yeast, primary screen, S. cerevisiae, Nile Red, multiplex. S. cerevisiae Candida pump triplex. inhibition, % at 10 µM. 330,000 compounds, 0.44% hits;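 active = plate passing quality check with inhibition over a set limit, or well fluorescence over plate mean plus 4 SD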;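 note: Nile Red retained in pooled yeast measured as flow cytometry median fluorescence; 0% = buffer negative control and 100% = Enniatin B positive control; higher means more Nile Red kept so more efflux inhibition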
ARNT-TACC3 inh – disruptors of ARNT/TACC3 protein interaction, primary screen, biochemical, AlphaScreen, single concentration | AlphaScreen His-ARNT PAS-B/GST-TACC3 binding, luminescence; TACC3 fragment carries E629A point mutation | inhibition, % at 9.99 µM | 390,000 compounds, 0.66% hits | AID 623870, 2012;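 active = mean inhibition of replicates at least 50% and at least half of replicates each reaching 50%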;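 note: 0% = complete ARNT plus TACC3 wells and 100% = ARNT alone without TACC3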
Yeast cmpd fluor – flagged as fluorescent in efflux inhibitor counter-screen; AID 588517; S. cerevisiae AD/pABC3, compound fluorescence, flow cytometry; shares compounds with Efflux pump mplx; 1,700 compounds, 4% hits; fluorescence ratio to DMSO, % at 10 µM;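 active = fluorescence ratio to DMSO above its plate's cutoff, the plate mean ratio plus 5 SD, cut at about 210% in these data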;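 note: unstained yeast with no Nile Red so the signal is compound autofluorescence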
CaMdr1 efflux inh – inhibitors of Candida albicans Mdr1 efflux, confirmation, flow cytometry, singleplex, Cherry Pick1 set; shares compounds with Efflux pump mplx; S. cerevisiae AD/CaMDR1, Nile Red efflux; inhibition, % at 10 µM; 1,700 compounds, 1% hits; in the data active = inhibition above about 26%;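 note: 0% = DMSO vehicle and 100% = reference inhibitor; higher means more Nile Red retained so more efflux inhibition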
Cdr2 pump inh – inhibitors of Candida albicans Cdr2 efflux pump, confirmation, S. cerevisiae AD/CaCDR2, flow cytometry, cherry pick 1, singleplex. shares compounds with Efflux pump mplx. Nile Red retention. Nile Red retention ratio vs DMSO, % at 10 µM. 1,700 compounds, 4% hits; in the data active = Nile Red retention ratio vs DMSO above about 190%;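 note: higher ratio means more blocking of Cdr2 efflux of the dye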
Cdr1 pump inh – inhibitors of Candida albicans Cdr1 efflux pump, confirmation, S. cerevisiae AD/CaCDR1, flow cytometry, cherry pick 1, singleplex. shares compounds with Efflux pump mplx. Nile Red efflux. inhibition, % at 10 µM. 1,700 compounds, 1% hits. AID 588522, 2011;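 active = inhibition above the screen-wide mean plus twice its standard deviation, cut at about 32% in these data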
Starred values were filed as active, the others as inactive; / = no result shown.

SMILES	SUMO Mot1 rescue	UCH37 DUB inh	RTF Ca sens act	RTF Ca sens inh	Efflux pump mplx	ARNT-TACC3 inh	Yeast cmpd fluor	CaMdr1 efflux inh	Cdr2 pump inh	Cdr1 pump inh
CN(C)C(=NS(=O)(=O)c1ccccc1)c1ccc([N+](=O)[O-])cc1	/	0.6	/	/	/	/	/	/	/	/
CCCCCCCCCC(=O)NN=Cc1ccc(C)s1	/	4.2	/	/	/	/	/	/	/	/
CC(/C=C/c1ccccc1)=N\Nc1nc(C)cc(C)n1	8.4	/	-2.4	-0.1	5.5*	14.9	100.2	-0.1	112.0	-0.1
CC(=NNC(=O)c1ccc(C(C)(C)C)cc1)c1ccccn1	/	2.0	/	/	/	/	/	/	/	/
CCC1=C(OC(=O)N(CC)CC)N2C(=O)OC(=NCCc3c[nH]c4ccccc34)[C@]2(Cc2ccccc2)[C@H]2C1=CC[C@H]1C(=O)N(CC(=O)OC)C(=O)[C@H]12	-14.8	2.7	3.6	-4.6	7.3*	-4.2	113.1	1.8	135.3	0.5
Cc1cc(C)c(-c2csc(NC(=O)/C=C/c3cccs3)n2)c(C)c1	-1.8	-16.0	1.2	-5.2	22.7*	-0.8	104.6	-0.2	91.4	-0.1
COc1ccc(-c2nc(NC(=O)c3nc4nccc(C)n4n3)sc2C)cc1	18.5	6.4	-0.4	0.9	1.0*	-0.5	95.3	-0.2	116.2	0.1
O=[N+]([O-])c1ccc(NN=Cc2ccc(O)c(O)c2O)c(S(=O)(=O)N2CCOCC2)c1	/	3.3	/	/	/	/	/	/	/	/
O=C(Nc1ccc2nc3n(c(=O)c2c1)CCCCC3)c1cc([N+](=O)[O-])ccc1F	-12.5	/	2.5	-9.0	0.7*	6.8	94.0	-0.1	90.1	0.0
O=C(/C=C/c1ccccc1Cl)NCCc1ccc(F)cc1	1.6	5.7	-1.4	-5.5	0.9	1.4	/	/	/	/
C=CCn1c(=O)c2ccccc2n2c(SCC(=O)Nc3sc(C)c(CC)c3C(=O)OCC)nnc12	-13.4	-1.3	-3.0	-14.8	0.5*	1.9	98.9	-0.3	116.5	0.0
CC(=NNC(=O)C(C)n1nc(C)c([N+](=O)[O-])c1C)c1ccc(OCC(N)=O)cc1 (centres undefined)	/	4.5	/	/	/	/	/	/	/	/
CC(C)C(=O)NC(c1cccc([N+](=O)[O-])c1)c1c(O)ccc2ccccc12 (centres undefined)	117.2	0.6	-3.0	-8.1	0.0	-4.7	/	/	/	/
COc1cc(C=NNC(=O)c2c(-c3c(Cl)cccc3Cl)noc2C)ccc1OCC(N)=O	/	3.6	/	/	/	/	/	/	/	/
CC(C)CSC1=NSC2=NC(=O)/C(=C\c3ccccc3)C(=N)N12	20.3	2.2	-2.3	-4.7	-0.2	2.4	/	/	/	/
CCN(Cc1nc2cc(Cl)ccc2c(=O)[nH]1)C(=O)c1cccc(OCc2c(C)noc2C)c1	152.4	1.7	0.4	-9.9	1.6*	4.5	95.3	-0.3	86.7	0.1
